Reference: ChEMBL document CHEMBL1152244, “Proteochemometrics analysis of substrate interactions with dengue virus NS3 proteases” (Bioorg Med Chem, 2008)
Non-standard residues stand in square brackets, D forms with d. Residues, ends and D or L forms follow the SMILES beside them. Tyr(3-NO2) = N[C@@H](Cc1ccc(O)c([N+](=O)[O-])c1)C(=O)O; 2Abz = Nc1ccccc1C(=O)O

Tests used:
[1] = tested on: dengue virus type 1; assay: Activity of dengue virus 1 recombinant NS3 protease expressed in Escherichia coli C41(DE3) by fluorogenic assay
In short: (§1)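 NS2B(H)-NS3pro from inclusion bodies, Ni-chelate and gel filtration purified under 8 M urea, refolded by dialysis. Internally quenched Abz–RRRR-XXXX–nY–NH2 peptides, 1–100 µM (12 points), enzyme 150–200 nM, 50 mM Tris–HCl pH 9.0, 20% glycerol, 37 °C. Cleavage read as fluorescence, ex 320/em 420 nm. Initial rates fitted to give Km and kcat, averaged over ≥3 independent measurements.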

[2] = tested on: dengue virus type 3; assay: Activity of dengue virus 3 recombinant NS3 protease expressed in Escherichia coli C41(DE3) by fluorogenic assay; in short: as §1
[3] = tested on: dengue virus type 2; assay: Activity of dengue virus 2 recombinant NS3 protease expressed in Escherichia coli C41(DE3) by fluorogenic assay; in short: as §1
[4] = tested on: dengue virus type 4; assay: Activity of dengue virus 4 recombinant NS3 protease expressed in Escherichia coli C41(DE3) by fluorogenic assay; in short: as §1

Compound | Km [1] [µM] | kcat [1] [s⁻¹] | Km [2] [µM] | kcat [2] [s⁻¹] | Km [3] [µM] | kcat [3] [s⁻¹] | Km [4] [µM] | kcat [4] [s⁻¹]
CC(C)C[C@H](NC(=O)[C@@H](NC(=O)CNC(=O)[C@H](C)NC(=O)c1ccccc1N)C(C)C)C(=O)N[C@@H](Cc1ccc(O)c([N+](=O)[O-])c1)C(N)=O (H-[2Abz]AGVL[Tyr(3-NO2)]-NH2) | 23.9 | 0.06 | 10.6 | 0.0105 | 2.19 | 0.00567 | 10.8 | 0.0553
NC(=O)[C@H](Cc1ccc(O)c([N+](=O)[O-])c1)NC(=O)[C@H](Cc1cnc[nH]1)NC(=O)[C@@H]1CCCN1C(=O)[C@H](CO)NC(=O)[C@H](Cc1cnc[nH]1)NC(=O)c1ccccc1N (H-[2Abz]HSPH[Tyr(3-NO2)]-NH2) | 16.7 | 0.00633 | 19.6 | 0.000833 | 5.77 | 0.00117 | 7.25 | 0.00417
NC(=O)C[C@H](NC(=O)CNC(=O)[C@H](Cc1cnc[nH]1)NC(=O)[C@H](Cc1cnc[nH]1)NC(=O)c1ccccc1N)C(=O)N[C@@H](Cc1ccc(O)c([N+](=O)[O-])c1)C(N)=O (H-[2Abz]HHGN[Tyr(3-NO2)]-NH2) | 9.1 | 0.004 | 10.1 | 0.00183 | 4.34 | 0.00133 | 7.06 | 0.0192
C[C@@H](O)[C@H](NC(=O)[C@H](Cc1c[nH]c2ccccc12)NC(=O)[C@H](CC(N)=O)NC(=O)c1ccccc1N)C(=O)N[C@@H](CC(N)=O)C(=O)N[C@@H](Cc1ccc(O)c([N+](=O)[O-])c1)C(N)=O (H-[2Abz]NWTN[Tyr(3-NO2)]-NH2) | 13.7 | 0.0145 | 9.37 | 0.0065 | 6.02 | 0.005 | 10.4 | 0.0378
NC(=O)[C@H](Cc1ccc(O)c([N+](=O)[O-])c1)NC(=O)[C@H](Cc1cnc[nH]1)NC(=O)[C@H](CS)NC(=O)CNC(=O)[C@H](CC(=O)O)NC(=O)c1ccccc1N (H-[2Abz]DGCH[Tyr(3-NO2)]-NH2) | 22.9 | 0.0128 | 20.8 | 0.00283 | 7.02 | 0.0015 | 9.05 | 0.00783
NC(=O)C[C@H](NC(=O)c1ccccc1N)C(=O)N1CCC[C@H]1C(=O)N[C@@H](CO)C(=O)N[C@@H](Cc1cnc[nH]1)C(=O)N[C@@H](Cc1ccc(O)c([N+](=O)[O-])c1)C(N)=O (H-[2Abz]NPSH[Tyr(3-NO2)]-NH2) | 13.4 | 0.00617 | 26.9 | 0.00183 | 5.18 | 0.00133 | 21.5 | 0.0225

Results, then the molecule that gave them:

Km [1] [µM] | kcat [1] [s⁻¹] | Km [2] [µM] | kcat [2] [s⁻¹] | Km [3] [µM] | kcat [3] [s⁻¹] | Km [4] [µM] | kcat [4] [s⁻¹] | Compound
49.7 | 0.0715 | 18.6 | 0.0247 | 12.9 | 0.00717 | 12.2 | 0.0585 | C[C@@H](O)[C@H](NC(=O)CNC(=O)CNC(=O)c1ccccc1N)C(=O)N[C@@H](CC(=O)O)C(=O)N[C@@H](Cc1ccc(O)c([N+](=O)[O-])c1)C(N)=O (H-[2Abz]GGTD[Tyr(3-NO2)]-NH2)
17.4 | 0.0825 | 18.9 | 0.0237 | 4.66 | 0.0157 | 7.79 | 0.0782 | C[C@H](NC(=O)CNC(=O)c1ccccc1N)C(=O)N[C@H](C(=O)N[C@@H](Cc1cnc[nH]1)C(=O)N[C@@H](Cc1ccc(O)c([N+](=O)[O-])c1)C(N)=O)[C@@H](C)O (H-[2Abz]GATH[Tyr(3-NO2)]-NH2)
10.5 | 0.0193 | 12.6 | 0.00967 | 6.5 | 0.0055 | 11.8 | 0.0735 | CC(C)[C@H](NC(=O)[C@@H](NC(=O)CNC(=O)c1ccccc1N)[C@@H](C)O)C(=O)N[C@@H](CC(N)=O)C(=O)N[C@@H](Cc1ccc(O)c([N+](=O)[O-])c1)C(N)=O (H-[2Abz]GTVN[Tyr(3-NO2)]-NH2)
22.1 | 0.0462 | 20.9 | 0.0128 | 3.05 | 0.00483 | 10.7 | 0.0855 | C[C@@H](O)[C@H](NC(=O)CNC(=O)c1ccccc1N)C(=O)NCC(=O)N[C@@H](CC(N)=O)C(=O)N[C@@H](Cc1ccc(O)c([N+](=O)[O-])c1)C(N)=O (H-[2Abz]GTGN[Tyr(3-NO2)]-NH2)
